Rtt109 Vps75 – C. albicans Rtt109 histone acetyltransferase inhibition; Q5AAJ8; purified Rtt109/Vps75, ThioGlo CoA-SH fluorescence, 4 h; inhibition, % at 34.9 µM; actives 0.16% (n = 330,000); AID 540336;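 active means inhibition of at least 50% in every replicate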
Target sequence (Q5AAJ8 whole entry, looked up): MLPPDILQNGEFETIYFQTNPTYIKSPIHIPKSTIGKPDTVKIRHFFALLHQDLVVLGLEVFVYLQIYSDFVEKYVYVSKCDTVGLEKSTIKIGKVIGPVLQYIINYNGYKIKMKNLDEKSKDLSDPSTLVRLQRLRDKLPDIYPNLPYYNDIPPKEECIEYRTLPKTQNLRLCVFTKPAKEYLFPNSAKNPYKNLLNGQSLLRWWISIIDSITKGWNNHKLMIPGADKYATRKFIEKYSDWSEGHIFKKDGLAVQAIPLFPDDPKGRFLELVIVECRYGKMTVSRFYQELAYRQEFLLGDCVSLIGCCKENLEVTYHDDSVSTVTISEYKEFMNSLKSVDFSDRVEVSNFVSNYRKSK
miR122 inh – miR-122 inhibition in Huh7 cells. Huh7 miR-122 Renilla luciferase sensor, 48 h; neutral wells = 0, positive control = 100. activation (reporter increase), % at 12.5 µM. actives 0.3% (n = 340,000). AID 602342;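 active means mean replicate activation score at least 90 and every replicate individually at or above 90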;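 further: higher luciferase means less miR-122 activity so hits act as miR-122 inhibitors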
MLL AF4-AF9 inh – MLL-AF4/AF9 protein interaction inhibition; P42568; AlphaScreen, biotin-AF4 peptide binding to FLAG-AF9; inhibition, % at 10 µM; actives 0.47% (n = 350,000); AID 651704;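 active means every replicate reaching a set inhibition limit, whatever the replicate mean, cut at about 25% in these data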;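 further: 0% = plate neutral control median and 100% = total signal loss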
S100A4 MyoIIA – inhibitors of human S100A4 binding to myosin IIA peptide | P26447 | S100A4/TAMRA-MyoIIA peptide fluorescence polarization | AID 652163 | actives 0.14% (n = 360,000) | inhibition, % at 10.7 µM;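 active means mean inhibition of at least 70% across replicates, with every replicate also reaching that level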
Target sequence (P26447 whole entry, looked up): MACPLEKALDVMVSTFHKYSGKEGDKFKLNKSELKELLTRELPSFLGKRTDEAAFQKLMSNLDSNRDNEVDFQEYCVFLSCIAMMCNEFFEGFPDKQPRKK
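Material: S100A4 monomer (human). Medium: Calcium-containing HEPES buffer, pH 7.2. Probe or stimulus: labelled myosin peptide probe, 5 nM. Compound dosing: one concentration per compound. Timing: polarization read 5 min after assay mix addition, stable 5–60 min. Benchmarks: DMSO as neutral control, TFP as positive control.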
ERAP1 HTS inh – ERAP1 (human) enzyme inhibition. actives 0.15% (n = 340,000). inhibition, % at 10.7 µM. recombinant ERAP1, Leu-AMC fluorescence, 60 min. AID 652197. Q9NZ08;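 active means mean replicate inhibition of at least 30%, or all replicates individually reaching that 30% level; inactive means mean below 30% and not every replicate reaching it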;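 further: 0% = neutral control wells and 100% = L-leucinethiol positive control wells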
Starred values were filed as active, the others as inactive; ? = inconclusive; · = no result shown; [ ] = another dose, or the depositor's remark. Sampled rows, rich in hits. Any-hit rate of the full collection: about 0.86%.

SMILES	Rtt109 Vps75	miR122 inh	MLL AF4-AF9 inh	S100A4 MyoIIA	ERAP1 HTS inh
CC(=O)N[C@H]1CC[C@@H](CC(=O)NCC2CCCCC2)O[C@H]1CO	·	·	-2	7	-1
COc1ccc(NC(=O)N(C)C[C@H]2OCCCC[C@@H](C)Oc3ccc(NC(=O)Nc4ccc(F)cc4)cc3C(=O)N([C@H](C)CO)C[C@@H]2C)cc1	·	18[16.7 µM]	1	-2	0
C[C@H]1CN([C@@H](C)CO)S(=O)(=O)c2ccc(C#CCN(C)C)cc2O[C@@H]1CN(C)Cc1ccc2c(c1)OCO2	·	104*[16.7 µM]	12	-13	0
CO[C@H]1CN(C)C(=O)c2cc(NS(=O)(=O)c3ccc(Cl)cc3)ccc2OC[C@H](C)N(C)C[C@H]1C	·	·	2	9	1
Clc1ccc2[nH]cc(-c3nnnn3-c3ccc4ccccc4c3)c2c1	0	212*	·	·	·
CCC(=O)Nc1ccc2c(c1)OC[C@H](C)N(Cc1ccccc1C(=O)O)C[C@H](C)[C@@H](OC)CN(C)C2=O	·	·	-2	90*	1
Oc1cc2c(cc1O)C1c3ccc(O)c(O)c3OCC1(O)C2 (stereo unspecified)	159*	-7	40*	-2	9
CCNC(=O)[C@@H]1[C@@H](CO)[C@@H]2Cn3c(ccc(-c4ccc(OC)cc4)c3=O)[C@H]1N2S(C)(=O)=O	·	2[16.7 µM]	0	-10	-2
C[C@H]1CN([C@@H](C)CO)C(=O)c2cc(/C=C/c3ccccc3)cnc2O[C@H]1CN(C)C(=O)Nc1ccc(C(F)(F)F)cc1	·	·	9	-19	-1
COc1ccc2nc(C)cc(N3CCC(C(N)=O)CC3)c2c1	-4	4	-3	10	3
Cn1cc(SCC(=O)NC2CCCC2)c2ccccc21	-9	12	-2	87*	1
CC(C)NC(=O)N(C)C[C@@H]1OCCCC[C@@H](C)Oc2ccc(N(C)C)cc2C(=O)N([C@@H](C)CO)C[C@@H]1C	·	3[16.7 µM]	3	4	1
COc1ccc(NC(=O)N2C[C@@H]3N[C@H](C2)[C@@H]3c2ccc(-c3ccc(OC)cc3)cc2)cc1	·	·	3	6	-2
Cc1ccc(C2(CCNCc3ccc(N(C)C)cc3)CCOC(C(C)C)C2)cc1 (stereo unspecified)	17	3	40*	-12	-3
COc1ccc(C(CCN2CCCC(C)C2)c2c(OC)cc(OC)c3c(-c4ccccc4)cc(=O)oc23)cc1 (stereo unspecified)	7	42	27*	-12	·
COc1ccc(-c2csc(=NCCO)n2-c2ccccc2)cc1	6	15	33*	-4	2
Cc1ncc(CO)c(/C=N/NC(=O)c2cc(Br)ccc2O)c1O	4	·	28*	1	-2
Cc1ccc(S(=O)(=O)N(C)C[C@H]2OCCCC[C@H](C)Oc3ccc(NC(=O)NC4CCCCC4)cc3C(=O)N([C@H](C)CO)C[C@@H]2C)cc1	·	-9[16.7 µM]	-8	2	4
O=C1C=CC2(O[C@H](c3ccccc3)[C@@H](c3ccccc3)O2)[C@H](Sc2ccccc2O)C1	1	·	-2	-6	33*
O=C(c1cccnc1)N1CCCCN2[C@H](C1)[C@H](c1ccc(C#Cc3ccccn3)cc1)[C@@H]2CO	·	2[16.7 µM]	25*	-5	1
O=C(Cc1ccccn1)NCC[C@@H]1CC[C@@H](NC(=O)c2ccccc2F)[C@@H](CO)O1	·	·	-5	-8	7
CC(=O)Oc1cc2c3c(c1)/C(=C1/SC(=S)NC1=O)C(=O)N3C(C)(C)C=C2C	3	·	30*	2	0
COC(=O)C[C@H]1CC[C@H]2[C@@H](COc3ccc(NC(=O)c4cc(F)cc(F)c4)cc3C(=O)N2C)O1	·	-13[16.7 µM]	·	·	·
COc1ccc2c3c(n(C)c2c1)[C@H](CO)N(C(=O)C1CCC1)CC31CCN(Cc2cccc(F)c2)CC1	·	·	?	-9	0
